Measured values taken from ChEMBL document CHEMBL1124389, “Spermexatin and spermexatol: new synthetic spermidine-based siderophore analogues” (1989).

Tests used:
Type in all cases: functional
[1] = tested on: Escherichia coli; experiment: Compound (10 mM) was tested for the ability to stimulate growth of Escherichia coli UT 2300 at 18 h
In short: (§1)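 Disk-diffusion growth-promotion assay on E. coli RW 193 (FepA+) or its FepA− derivative UT2300. Cells were seeded at 10⁴/mL into Luria agar containing the iron chelator EDDA. Siderophores were dissolved in ethanol at 50, 10, 1 or 0.2 mM, spotted onto sterile disks, and the ethanol was evaporated. Plates were incubated 18 h at 37 °C and scored for growth around the disks. A 10 mM FeCl₃ disk served as positive control.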

[2] = tested on: Escherichia coli; experiment: Compound (0.2 mM) was tested for the ability to stimulate growth of Escherichia coli RW 193 at 18 h; in short: as §1
[3] = tested on: Escherichia coli; experiment: Compound (1 mM) was tested for the ability to stimulate growth of Escherichia coli UT 2300 at 18 h; in short: as §1
[4] = tested on: Vibrio cholerae; experiment: Compound (0.2 mM) was tested for the ability to stimulate growth of Vibrio cholera 1510 at 18 h
[5] = tested on: Vibrio cholerae; experiment: Compound (50 mM) was tested for the ability to stimulate growth of Vibrio cholera 1510 at 18 h
[6] = tested on: Escherichia coli; experiment: Compound (10 mM) was tested for the ability to stimulate growth of Escherichia coli RW 193 at 18 h; in short: as §1
[7] = tested on: Escherichia coli; experiment: Compound (1 mM) was tested for the ability to stimulate growth of Escherichia coli RW 193 at 18 h; in short: as §1
[8] = tested on: Escherichia coli; experiment: Compound (0.2 mM) was tested for the ability to stimulate growth of Escherichia coli UT 2300 at 18 h; in short: as §1
[9] = tested on: Vibrio cholerae; experiment: Compound (10 mM) was tested for the ability to stimulate growth of Vibrio cholera Lou 15 at 18 h
[10] = tested on: Escherichia coli; experiment: Compound (50 mM) was tested for the ability to stimulate growth of Escherichia coli UT 2300 at 18 h; in short: as §1
[11] = tested on: Vibrio cholerae; experiment: Compound (50 mM) was tested for the ability to stimulate growth of Vibrio cholera Lou 15 at 18 h
[12] = tested on: Vibrio cholerae; experiment: Compound (1 mM) was tested for the ability to stimulate growth of Vibrio cholera 1510 at 18 h
[13] = tested on: Vibrio cholerae; experiment: Compound (10 mM) was tested for the ability to stimulate growth of Vibrio cholera 1510 at 18 h
[14] = tested on: Vibrio cholerae; experiment: Compound (1 mM) was tested for the ability to stimulate growth of Vibrio cholera Lou 15 at 18 h
[15] = tested on: Vibrio cholerae; experiment: Compound (0.2 mM) was tested for the ability to stimulate growth of Vibrio cholera Lou 15 at 18 h
[16] = tested on: Escherichia coli; experiment: Compound (50 mM) was tested for the ability to stimulate growth of Escherichia coli RW 193 at 18 h; in short: as §1
[17] = tested on: Vibrio cholerae; experiment: Compound (1 mM) was tested for the ability to stimulate growth of Vibrio cholera Lou 15 at 42h
[18] = tested on: Vibrio cholerae; experiment: Compound (10 mM) was tested for the ability to stimulate growth of Vibrio cholera Lou 15 at 42h
[19] = tested on: Vibrio cholerae; experiment: Compound (0.2 mM) was tested for the ability to stimulate growth of Vibrio cholera Lou 15 at 42h

Row | Structure (SMILES) | Growth zone [1] [mm] | Growth zone [2] [mm] | Growth zone [3] [mm] | Growth zone [4] [mm] | Growth zone [5] [mm] | Growth zone [6] [mm] | Growth zone [7] [mm] | Growth zone [8] [mm] | Growth zone [9] [mm] | Growth zone [10] [mm] | Growth zone [11] [mm] | Growth zone [12] [mm] | Growth zone [13] [mm] | Growth zone [14] [mm] | Growth zone [15] [mm] | Growth zone [16] [mm] | Growth zone [17] [mm] | Growth zone [18] [mm] | Growth zone [19] [mm]
1 | CN(O)C(=O)CCC(=O)NCCCCN(CCCNC(=O)CCC(=O)N(C)O)C(=O)CCC(=O)N(C)O | 0 | 0 | 0 | 0 | 0 | 0 | 0 | 0 | 17 | 12 | 19 | 0 | 0 | 17 | 16 | 12 |  |  | 
2 | CN(O)C(=O)CCCC(=O)NCCCCN(CCCNC(=O)CCCC(=O)N(C)O)C(=O)CCCC(=O)N(C)O | 10 | 0 | 0 | 0 | 12 | 10 | 0 | 0 |  | 16 | 12 | 0 | 0 |  |  | 18 | 0 | 0 | 0
3 | O=C(N[C@H]1COC(=O)[C@@H](NC(=O)c2cccc(O)c2O)COC(=O)[C@@H](NC(=O)c2cccc(O)c2O)COC1=O)c1cccc(O)c1O [ENTEROBACTIN] | 0 | 28 | 0 | 0 |  |  | 40 | 0 | 28 |  |  | 0 | 0 | 22 | 0 |  |  |  | 
4 | CN(O)C(=O)CCC(=O)N(CCCCNC(=O)c1cccc(O)c1O)CCCNC(=O)c1cccc(O)c1O [SPERMEXATOL] | 0 | 0 | 0 | 0 | 28 | 12 | 0 | 0 |  | 0 | 36 | 0 | 0 |  |  | 21 | 0 | 0 | 0
5 | CC1OC(c2cccc(O)c2O)=NC1C(=O)NCCCN(CCCNC(=O)c1cccc(O)c1O)C(=O)C1N=C(c2cccc(O)c2O)OC1C (centres undefined) [VIBRIOBACTIN] | 0 | 0 | 0 | 0 | 0 | 0 | 0 | 0 | 32 | 0 |  | 0 | 0 | 32 | 32 | 0 |  |  | 
